Compounds with a hit are over-represented: about 1% of the library has one in this group of screens.
Yeast tox: Inhibitors of S. cerevisiae growth, toxicity | S. cerevisiae wild-type growth, A595 turbidity, 16 h | growth inhibition, % at 25 µM (by protocol) | 30,000 compounds, 0.3% hits | AID 685;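 active = mutant and wild-type yeast strains alike exhibit over 30% growth inhibition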;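 also: 0% = untreated cell controls and 100% = YPD media blanks without cells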
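Schedule: 16 h growth with compound, 30 °C. System: yeast, wild-type or eIF2Bepsilon-R284H mutant. Doses: one dose, 25 µM compound[…]. Buffer or medium: YPD. Signal: turbidity measured as absorbance at 595 nm. Read-out basis: growth inhibition (%) versus cell controls and blanks.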
Yeast eIF2B: eIF2B (yeast) activity modulation; inhibition, % at 25 µM (by protocol); 27,000 compounds, 0.91% hits; S. cerevisiae eIF2B-epsilon R284H, GCN4-lacZ luminescence; AID 688;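 active = mutant luminescence inhibited past about 50% while wild type luminescence and mutant growth stay under set limits, limit read from the data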
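Material – yeast eIF2B-epsilon R284H mutant carrying GCN4–beta-galactosidase fusion · Medium – YPD yeast growth medium · Compound – one concentration, 25 µM, 0.25% DMSO · Times – 16 h at 30 °C exposure · Signal – Beta-Glo luminescence plus absorbance at 595 nm · Read-out – % inhibition of reporter signal and growth versus controls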
* = called active by the depositor; x = not tested or not shown.

SMILES	Yeast tox	Yeast eIF2B
O=C(Nc1nnc(CCN2CCOCC2)s1)C1CCCCC1	23.3	22.9
COCCN1CCN(c2cc(-c3ccccc3)nc3cc(-c4cccc(F)c4)nn23)CC1	73.8*	x
CCCCCOC(=O)c1cc(=O)[nH]c2ccccc12	15.0	12.6
COCCOC(=O)CC1=NC(=O)CS1	21.2	0.7
COC(=O)c1cc2nc(-c3ccc(OC)cc3)cc(C(F)(F)F)n2n1	-16.6	-11.3
c1ccc(N(c2ccccc2)c2nc(-n3ccnc3)nc(-n3ccnc3)n2)cc1	100.9*	94.8
CCOc1ccc(N(C(C)C(=O)NCc2ccco2)S(C)(=O)=O)cc1 (stereo not drawn)	7.8	9.5
COc1ccc(C2NC(=O)NC(C)=C2C(C)=O)cc1 (stereo not drawn)	12.6	51.5*
COc1ccccc1NC(=O)NC1(C(=O)N2CCCCCC2)CCCCC1	x	26.5
Cc1cc(Cl)ccc1N=c1ssnc1Cl	78.9*	1.9
CCOC(=O)N1CCC(NC(=O)Cc2ccc(-n3c(=O)[nH]c4ccccc4c3=O)cc2)CC1	34.7	15.8
Cc1ccc(N2CC(C(=O)Nc3ccccc3C(=O)NC3CCCCC3)CC2=O)cc1C (stereo not drawn)	10.3	54.0*
CC1=CC(=O)C=C(C)C1=NOS(=O)(=O)c1ccccc1	76.9*	x
CCC(C)NCCOCCOc1ccc(F)cc1 (stereo not drawn)	11.2	-26.1
CCOC(=O)C(NC(=O)Cc1ccccc1)(Nc1cc(C)on1)C(F)(F)F (stereo not drawn)	1.8	-7.2
CCOc1ccc(-n2nc(C(=O)N3CCOCC3)c3ccccc3c2=O)cc1	-11.1	58.9*
CN(Cc1ccco1)S(=O)(=O)c1ccc2c(c1)CCN2C(=O)CCC(=O)O	6.9	26.0
CCCCC(C)n1[nH]c(=O)cc1N (stereo not drawn)	21.0	20.8
CCCOc1ccc(C(=O)N2CCCc3ccccc32)cc1	-14.4	73.3*
CCCCCn1c(SCC(=O)OCC)nc2cc(C(=O)NCc3ccco3)ccc2c1=O	-7.0	56.1*
COCCNC(=O)C(=O)N/N=C/c1ccccc1C(F)(F)F	-22.3	23.8
CC(C)=CC(=O)Nc1ccc2c(c1)OCO2	26.1	54.2*
COC(=O)C(NC(C)=O)(Nc1nc(C)cs1)C(F)(F)F (stereo not drawn)	15.5	x
Cc1cc(/C=N/n2cnnc2)c(C)n1-c1ccc(OCc2ccc(Cl)cc2Cl)cc1	62.3*	1.4
O=C1C(=O)c2ccc(-c3ccccc3)cc2-c2ccccc21	37.6	43.1
SMILES	Yeast tox	Yeast eIF2B
CN(C)CCn1c(=O)n(Cc2ccco2)c(=O)c2c3c(sc21)CCCCC3	23.7	x
Cc1ccc(O)c(-c2cc(-c3ccccc3F)[nH]n2)c1	-4.6	x
COC(=O)C(NC(=O)c1ccco1)(Nc1nc(C)cs1)C(F)(F)F (stereo not drawn)	4.9	52.0*
CCOC(=O)N1CCN(C(=O)COc2cc(=O)n(CC)c3ccccc23)CC1	4.6	67.8*
CCOC1(C(F)(F)F)NC(=O)N(Cc2ccc(OC)cc2)C1=O (stereo not drawn)	4.8	-1.3
Cc1ccc(C(C)NC(=O)c2cc(C)oc2C)cc1 (stereo not drawn)	13.4	4.1
CCC(=O)N1CCc2cc(S(=O)(=O)NC(C(=O)NCc3ccccc3)C(C)C)ccc21 (stereo not drawn)	2.7	55.1*
COc1ccc(OC)c(NC(=O)CNC(=O)Cn2cnc3ccccc3c2=O)c1	-3.7	64.9*
c1ccc(-c2ncnc3nc4n(c23)CCC4)cc1	4.3	-10.2
COc1ccccc1NC(=O)c1oc2ccccc2c1NC(=O)c1cc(OC)c(OC)c(OC)c1	-44.0	63.2*
O=C(CC1Nc2ccccc2NC1=O)NC1CCCCC1 (stereo not drawn)	-16.3	57.8*
O=C(Nc1nnc(COc2ccc(Cl)cc2)s1)c1cccs1	2.0	50.3*
COC(=O)CSc1nnc2n(-c3ccc(OC)cc3)c(=O)c3c4c(sc3n12)CCCCC4	1.1	73.8*
CCSc1nnc(NC(=O)c2ccccn2)s1	66.2*	82.5
Cc1ccn(C(=O)c2cc3ccccc3oc2=O)n1	2.6	17.7
CC1(C)NC(=O)N(CCOCCOc2cccc(Oc3ccccc3)c2)C1=O	2.1	12.6
COC(=O)COc1ccc(S(=O)(=O)N2CCc3ccccc3C2)cc1C	17.8	13.6
COCCNC(=O)c1ccc(CN2CCOCC2)cc1	x	28.9
CCOC(=O)c1c(NC(=O)c2c(Br)cnn2CC)sc(C)c1C	-16.8	26.3
CC(C)(C)SCCNC(=O)c1ccc(Cl)c(S(=O)(=O)N2CCOCC2)c1	0.3	51.9*
O=C(OC(C(=O)NC1CCCC1)c1ccccn1)c1cccs1 (stereo not drawn)	0.3	-19.7
CCC(Oc1ccccc1)C(=O)N1CCN(C(=O)C(CC)Oc2ccccc2)CC1 (stereo not drawn)	-2.4	x
CCC(C)(C)n1nnnc1CN(Cc1cccs1)Cc1cc2cc(OC)ccc2[nH]c1=O	1.8	64.1*
CCOC(=O)CSc1nnnn1-c1cc(OC)ccc1OC	0.0	5.9
CCC(C)Oc1cccc(OCCCCN2C(=O)NC(C)(C)C2=O)c1 (stereo not drawn)	-12.3	50.7*
SMILES	Yeast tox	Yeast eIF2B
CC(=O)c1cccc(-n2nnnc2SCC(=O)Nc2ccccc2N2CCCCC2)c1	7.3	19.4
O=C(CCC1=NS(=O)(=O)c2ccccc2N1)NC1CCCCCCC1	-6.4	22.2
CCOC(=O)C1=C(N)N2C(=O)C(C)SC2=C(C(=O)OC)C1c1ccccc1OC (stereo not drawn)	68.7*	x
O=C1c2cccc3cccc(c23)C(=O)N1c1ccncc1	44.3*	-56.0
Cc1ccc(N(Cc2ccccc2F)S(C)(=O)=O)cc1C	10.4	x
CCN1CCN(C(c2cccs2)C(C)NS(=O)(=O)c2ccc(Br)cc2)CC1 (stereo not drawn)	-1.9	20.9
Cc1nc(N2CCN(c3ccccc3)CC2)c2c3c(sc2n1)CCC3	-0.4	-3.3
COc1cc(OC)cc(C(=O)N2CCCc3ccccc32)c1	2.5	18.8
O=C(OCCn1cncn1)c1cc2ccccc2oc1=O	-4.7	59.2*
O=C(CSc1nc2ccccc2[nH]1)N1CCN(S(=O)(=O)c2ccc(Cl)cc2)CC1	8.1	x
CCC(=O)N1CCc2cc(S(=O)(=O)NC(C(=O)NCc3ccc(F)cc3)C(C)C)ccc21 (stereo not drawn)	1.8	27.3
Cc1cc(NC(=O)C(=O)NCCN2CCN(C(=O)c3cccs3)CC2)ccc1Br	-29.7	-35.5
CCCn1c(SCC(=O)OCc2ccccc2)nc2c1c(=O)n(C)c(=O)n2C	-10.6	-25.6
FC(F)(F)c1cc(-c2ccccc2)nc(NC2CCCC2)n1	5.8	x
Cc1ccc(S(=O)(=O)NCCOc2nc(N3CCOCC3)nc(N3CCOCC3)n2)cc1	10.0	11.2
COc1ccccc1NC(=O)C1CC(=O)OC1c1ccccc1 (stereo not drawn)	3.4	13.5
COc1ccc(OCc2nn3c(-c4ccccn4)nnc3s2)cc1	7.5	10.4
Oc1ccc(Br)cc1-c1cc(-c2ccc(Cl)cc2)n[nH]1	-15.4	x
CN1CCN(CCC(=O)N2c3ccccc3Sc3ccc(Cl)cc32)CC1	-1.5	19.8
O=C(CCS(=O)NCc1ccccc1)NCc1ccccc1 (stereo not drawn)	0.9	10.5
Cc1cccc(-c2nnc(SCC#N)n2Cc2ccccc2)c1	-14.7	63.6*
NC(=O)C1CCCN(S(=O)(=O)c2ccc(Br)cc2)C1 (stereo not drawn)	-12.5	28.5
COC(=O)c1cn(CCOc2ccccc2)c2ccccc12	10.6	61.3*
Cc1cccc(OCc2nnc(NC(=O)c3cccs3)s2)c1	5.5	-25.6
